ChEMBL document CHEMBL1157406, “Cytotoxic metabolites from the fungal endophyte Alternaria sp. and their subsequent detection in its host plant Polygonum senegalense” (J Nat Prod, 2008)
Converted amounts (≈) assume the structure as drawn.

How the values were obtained:
[1] = target: Cyclin-dependent kinase 4/cyclin D1 (Homo sapiens, UniProt P11802+P24385); assay: Inhibition of recombinant CDK4/CycD1
Procedure, shortened: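 Purified recombinant kinase, 50 µL reaction. 1 µM [γ-33P]-ATP with substrate; compound added in 10% DMSO. Tested over several concentrations; IC50 in g/mL.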

L5178Y = assay: Cytotoxicity against mouse L5178Y cells by MTT assay; type: functional, cell-based
Procedure, shortened: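 Mouse L5178Y lymphoma cells; MTT microculture tetrazolium read-out, relative to untreated controls. Vehicle controls with 0.1% EGMME/DMSO. Triplicate wells, experiment repeated three times.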

Aurora kinase B = Aurora kinase B (Homo sapiens, UniProt Q96GD4); assay: Inhibition of recombinant Aurora B phosphorylation in human HT29 cells; type: cell-based, HT-29
Procedure, shortened: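 HT29 cells pretreated 90 min with 10 µM staurosporine, then compound 90 min at 37 °C, then calyculin A 30 min. Lysates captured on antibody-coated plates; phospho-histone H3 detected with anti-P-His H3 as the Aurora B read-out.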

[2] = target: Insulin-like growth factor 1 receptor (Homo sapiens, UniProt P08069); assay: Inhibition of recombinant IGF1R phosphorylation transfected in mouse embryonic fibroblast
Procedure, shortened: (§1)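 Mouse embryonic fibroblasts stably transfected with FLT3 or IGF1-R; 90 min pretreatment with 10 µM staurosporine, compound 90 min at 37 °C. Stimulation with FLT3-ligand 5 min (FLT3) or IGF1 3 min (IGF1-R). Lysates captured on antibody-coated plates; autophosphorylation detected with antiphosphotyrosine PY99.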

[3] = target: Vascular endothelial growth factor receptor 2 (Homo sapiens, UniProt P35968); assay: Inhibition of recombinant VEGFR2 phosphorylation in human HUE cells; type: cell-based
Procedure, shortened: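 Human endothelial HUE cells pretreated 90 min with 10 µM staurosporine, compound 90 min at 37 °C, then VEGF165 7 min. Lysates captured on antibody-coated plates; VEGF-R2 autophosphorylation detected with antiphosphotyrosine PY99.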

[4] = target: T1, Receptor-type tyrosine-protein kinase FLT3 (Homo sapiens, UniProt P36888); assay: Inhibition of recombinant FLT3 phosphorylation transfected in mouse embryonic fibroblast; procedure, shortened: as §1
T1 sequence (P36888 whole entry): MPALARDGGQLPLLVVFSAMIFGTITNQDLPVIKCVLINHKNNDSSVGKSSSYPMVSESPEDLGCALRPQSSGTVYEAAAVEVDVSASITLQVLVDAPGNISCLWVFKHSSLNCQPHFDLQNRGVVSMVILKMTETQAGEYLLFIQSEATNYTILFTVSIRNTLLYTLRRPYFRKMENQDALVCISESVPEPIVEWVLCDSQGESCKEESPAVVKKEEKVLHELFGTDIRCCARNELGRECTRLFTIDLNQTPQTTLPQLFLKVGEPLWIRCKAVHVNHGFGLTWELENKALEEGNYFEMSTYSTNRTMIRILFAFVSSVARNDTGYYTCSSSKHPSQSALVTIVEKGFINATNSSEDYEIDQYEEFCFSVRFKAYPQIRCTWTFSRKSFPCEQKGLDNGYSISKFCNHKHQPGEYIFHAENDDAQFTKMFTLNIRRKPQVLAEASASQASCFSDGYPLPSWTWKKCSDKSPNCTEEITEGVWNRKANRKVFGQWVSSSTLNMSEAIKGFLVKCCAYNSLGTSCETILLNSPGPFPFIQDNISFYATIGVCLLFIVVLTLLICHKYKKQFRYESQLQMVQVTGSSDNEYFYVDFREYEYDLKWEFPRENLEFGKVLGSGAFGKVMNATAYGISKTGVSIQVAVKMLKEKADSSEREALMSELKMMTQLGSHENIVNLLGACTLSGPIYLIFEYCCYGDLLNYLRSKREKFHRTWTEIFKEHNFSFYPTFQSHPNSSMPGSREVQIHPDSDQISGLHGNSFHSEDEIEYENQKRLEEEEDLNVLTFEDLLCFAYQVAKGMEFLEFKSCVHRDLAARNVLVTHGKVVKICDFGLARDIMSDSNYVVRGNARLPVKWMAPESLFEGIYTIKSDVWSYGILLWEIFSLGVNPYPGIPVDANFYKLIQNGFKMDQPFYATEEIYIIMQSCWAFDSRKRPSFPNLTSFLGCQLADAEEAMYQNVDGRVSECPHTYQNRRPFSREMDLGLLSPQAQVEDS

Sequence of Cyclin-dependent kinase 4/cyclin D1 (P11802 whole entry): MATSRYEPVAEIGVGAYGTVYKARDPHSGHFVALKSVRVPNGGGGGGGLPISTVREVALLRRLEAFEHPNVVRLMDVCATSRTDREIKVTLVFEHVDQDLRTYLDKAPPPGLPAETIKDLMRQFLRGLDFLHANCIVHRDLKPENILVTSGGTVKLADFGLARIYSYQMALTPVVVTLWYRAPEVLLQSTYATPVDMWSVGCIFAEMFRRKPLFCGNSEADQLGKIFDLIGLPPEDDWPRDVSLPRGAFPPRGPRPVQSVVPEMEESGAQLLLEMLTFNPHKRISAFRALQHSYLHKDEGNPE
Sequence of Cyclin-dependent kinase 4/cyclin D1 (P24385 whole entry): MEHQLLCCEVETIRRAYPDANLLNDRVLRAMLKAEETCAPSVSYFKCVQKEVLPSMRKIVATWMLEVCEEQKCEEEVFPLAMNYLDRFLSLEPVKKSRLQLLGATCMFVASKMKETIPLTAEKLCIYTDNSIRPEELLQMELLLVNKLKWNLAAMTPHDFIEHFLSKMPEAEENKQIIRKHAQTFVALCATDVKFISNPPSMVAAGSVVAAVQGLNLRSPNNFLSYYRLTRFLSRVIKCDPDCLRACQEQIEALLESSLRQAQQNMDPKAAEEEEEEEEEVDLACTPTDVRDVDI
Sequence of Vascular endothelial growth factor receptor 2 (P35968 whole entry): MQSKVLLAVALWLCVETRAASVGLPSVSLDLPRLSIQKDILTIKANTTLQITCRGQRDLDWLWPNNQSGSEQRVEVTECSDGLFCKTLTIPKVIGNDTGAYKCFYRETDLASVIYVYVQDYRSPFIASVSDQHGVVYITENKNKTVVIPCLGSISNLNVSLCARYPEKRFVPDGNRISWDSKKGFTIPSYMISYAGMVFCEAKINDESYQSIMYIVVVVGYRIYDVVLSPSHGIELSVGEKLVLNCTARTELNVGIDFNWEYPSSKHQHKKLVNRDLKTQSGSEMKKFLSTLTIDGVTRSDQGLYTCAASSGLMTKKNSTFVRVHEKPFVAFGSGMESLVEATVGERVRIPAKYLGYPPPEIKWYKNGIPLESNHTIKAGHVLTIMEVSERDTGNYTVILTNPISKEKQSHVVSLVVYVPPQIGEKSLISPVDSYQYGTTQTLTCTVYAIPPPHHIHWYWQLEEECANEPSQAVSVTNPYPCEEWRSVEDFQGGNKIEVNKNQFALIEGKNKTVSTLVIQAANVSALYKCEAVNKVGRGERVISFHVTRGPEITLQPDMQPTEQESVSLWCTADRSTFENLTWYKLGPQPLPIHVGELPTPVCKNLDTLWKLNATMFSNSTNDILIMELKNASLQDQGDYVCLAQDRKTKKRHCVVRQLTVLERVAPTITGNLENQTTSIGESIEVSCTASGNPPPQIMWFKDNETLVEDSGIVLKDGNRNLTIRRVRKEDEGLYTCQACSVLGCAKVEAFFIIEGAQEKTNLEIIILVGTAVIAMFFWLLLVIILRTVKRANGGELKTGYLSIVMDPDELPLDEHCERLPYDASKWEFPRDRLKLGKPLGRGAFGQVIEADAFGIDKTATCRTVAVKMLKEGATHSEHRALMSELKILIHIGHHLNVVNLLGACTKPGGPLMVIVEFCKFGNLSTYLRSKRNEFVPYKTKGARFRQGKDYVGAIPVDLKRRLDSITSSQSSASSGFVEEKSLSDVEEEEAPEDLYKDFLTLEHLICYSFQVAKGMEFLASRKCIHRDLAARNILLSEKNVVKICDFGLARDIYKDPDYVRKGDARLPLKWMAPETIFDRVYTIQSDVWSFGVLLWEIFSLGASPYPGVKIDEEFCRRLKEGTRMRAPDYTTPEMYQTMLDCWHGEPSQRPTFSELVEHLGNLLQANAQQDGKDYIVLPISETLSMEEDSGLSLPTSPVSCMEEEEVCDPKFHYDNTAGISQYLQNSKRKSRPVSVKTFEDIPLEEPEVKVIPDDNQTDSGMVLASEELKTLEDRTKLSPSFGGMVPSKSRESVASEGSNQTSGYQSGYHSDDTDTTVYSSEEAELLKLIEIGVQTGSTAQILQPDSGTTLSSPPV
Sequence of Aurora kinase B (Q96GD4 whole entry): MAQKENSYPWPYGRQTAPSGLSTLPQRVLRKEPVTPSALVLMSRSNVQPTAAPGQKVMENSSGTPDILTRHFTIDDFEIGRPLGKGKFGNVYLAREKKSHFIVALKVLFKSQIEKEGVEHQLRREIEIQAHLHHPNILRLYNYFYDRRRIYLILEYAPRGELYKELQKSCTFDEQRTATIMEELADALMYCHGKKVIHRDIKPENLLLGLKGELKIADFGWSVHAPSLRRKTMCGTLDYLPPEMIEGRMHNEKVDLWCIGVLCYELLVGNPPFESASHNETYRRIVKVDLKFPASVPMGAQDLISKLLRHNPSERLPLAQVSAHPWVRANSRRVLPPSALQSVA
Sequence of Insulin-like growth factor 1 receptor (P08069 31-736 limits assumed): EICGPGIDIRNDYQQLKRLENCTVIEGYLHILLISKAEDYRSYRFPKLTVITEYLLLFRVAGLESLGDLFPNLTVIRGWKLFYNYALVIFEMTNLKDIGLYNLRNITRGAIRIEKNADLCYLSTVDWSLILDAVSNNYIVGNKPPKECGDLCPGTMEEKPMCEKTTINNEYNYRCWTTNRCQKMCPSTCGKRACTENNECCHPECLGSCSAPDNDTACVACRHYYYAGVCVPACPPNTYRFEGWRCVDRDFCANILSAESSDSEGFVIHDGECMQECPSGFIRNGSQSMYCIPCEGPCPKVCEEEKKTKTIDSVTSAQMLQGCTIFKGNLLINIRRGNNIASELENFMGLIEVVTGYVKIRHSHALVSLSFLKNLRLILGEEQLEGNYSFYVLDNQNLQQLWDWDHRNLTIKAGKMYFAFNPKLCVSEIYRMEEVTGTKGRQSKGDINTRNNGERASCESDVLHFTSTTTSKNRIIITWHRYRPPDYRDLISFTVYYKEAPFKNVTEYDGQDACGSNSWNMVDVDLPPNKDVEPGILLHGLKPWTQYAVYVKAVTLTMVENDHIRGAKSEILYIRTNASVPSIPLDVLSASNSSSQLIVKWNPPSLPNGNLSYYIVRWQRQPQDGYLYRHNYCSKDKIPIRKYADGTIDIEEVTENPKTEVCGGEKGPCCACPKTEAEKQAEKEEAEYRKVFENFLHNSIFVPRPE
Sequence of Insulin-like growth factor 1 receptor (P08069 741-1367 limits assumed): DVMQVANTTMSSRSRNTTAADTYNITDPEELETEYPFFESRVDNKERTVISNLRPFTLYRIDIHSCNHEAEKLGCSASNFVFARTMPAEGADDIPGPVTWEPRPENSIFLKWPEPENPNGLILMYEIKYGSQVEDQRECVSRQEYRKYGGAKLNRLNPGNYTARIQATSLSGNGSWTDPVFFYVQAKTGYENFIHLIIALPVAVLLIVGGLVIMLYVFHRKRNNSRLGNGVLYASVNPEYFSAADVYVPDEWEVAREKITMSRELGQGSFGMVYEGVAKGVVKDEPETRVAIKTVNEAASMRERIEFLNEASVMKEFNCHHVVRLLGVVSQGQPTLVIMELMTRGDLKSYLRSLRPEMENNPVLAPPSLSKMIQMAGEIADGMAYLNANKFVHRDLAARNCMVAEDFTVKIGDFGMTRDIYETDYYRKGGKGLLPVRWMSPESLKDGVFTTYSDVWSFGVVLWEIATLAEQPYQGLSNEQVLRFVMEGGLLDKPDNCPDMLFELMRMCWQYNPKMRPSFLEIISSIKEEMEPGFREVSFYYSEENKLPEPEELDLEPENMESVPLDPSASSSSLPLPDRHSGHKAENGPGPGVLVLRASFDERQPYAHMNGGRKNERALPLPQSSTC

| Structure (SMILES) | IC50 [1] | EC50 (L5178Y) | further results |
| --- | --- | --- | --- |
| COc1cc(O)c2c(c1)-c1cc(O)c(O)cc1COC2=O [ALTERLACTONE] | > 1 ×10⁻⁵ g/ml | – | – |
| COc1cc(O)c2c(=O)oc3cc(O)cc(C)c3c2c1 | – | 7.8 µg/mL (≈ 28.6 µM) | – |
| COc1cc(O)c(C(=O)O)c(-c2cc(O)c(O)cc2C)c1 [ALTENUSIN] | – | 6.8 µg/mL (≈ 23.4 µM) | – |
| COc1cc(O)c(C(=O)O)c(C2=C(C)C[C@@H](O)C2=O)c1 [ALTERNARIENONIC ACID] | > 1 ×10⁻⁵ g/ml | – | – |
| Cc1cc(O)cc2oc(=O)c3c(O)cc(O)cc3c12 [ALTERNARIOL] | – | 1.7 µg/mL (≈ 6.58 µM) | IC50 (Aurora kinase B): 3.87 µM; IC50 [2]: 3.87 µM; IC50 [3]: 3.87 µM; IC50 [4]: 3.87 µM |
| COc1cc(O)c2c(c1)C1(OC2=O)C(C)=CC(=O)C1O (configuration not stated) [TALAROFLAVONE] | > 1 ×10⁻⁵ g/ml | – | – |
| Cc1cc(O)cc2oc(=O)c3c(O)cc(OS(=O)(=O)O)cc3c12 | – | 4.5 µg/mL (≈ 13.3 µM) | – |
| Cc1cc(O)c(O)cc1-c1cc(O)cc(O)c1C(=O)O | – | 6.2 µg/mL (≈ 22.4 µM) | – |
